Where a chain is given by its changes, count along the chain named. Numbered stars: 1 amine (or outer) side, 2 acyl side, 3 side chain; on linkers, the order of the positions; unused ones are H or OH. Bridge positions count the residues as written; N and C are the ends. Square brackets hold non-standard residues; d marks the D form. Peptide text beside a SMILES is read from it. X1 = CC(=O)NC(C(=O)OC(C(C)C)C(N[*:1])C(=O)[*:2])C(O)C(C)C; PhLac = O=C(O)[CH](O)Cc1ccccc1; NMeT = CN[CH](C(=O)O)[CH](C)O; NMeA = CN[CH](C)C(=O)O; NMeDha = C=C(NC)C(=O)O
Experiments:
mouse GPR39 = target: T1, mouse GPR39 (Mus musculus, UniProt Q5U431); test: FLIPR Ca2+ assay in HEK293T cells stably expressing mouse GPR39; assay type: cell-based; conditions: for GPR39 activation, presence or absence of 4 μM Zn2+: with or without 4 μM Zn2+
T1 sequence (Q5U431 1-456): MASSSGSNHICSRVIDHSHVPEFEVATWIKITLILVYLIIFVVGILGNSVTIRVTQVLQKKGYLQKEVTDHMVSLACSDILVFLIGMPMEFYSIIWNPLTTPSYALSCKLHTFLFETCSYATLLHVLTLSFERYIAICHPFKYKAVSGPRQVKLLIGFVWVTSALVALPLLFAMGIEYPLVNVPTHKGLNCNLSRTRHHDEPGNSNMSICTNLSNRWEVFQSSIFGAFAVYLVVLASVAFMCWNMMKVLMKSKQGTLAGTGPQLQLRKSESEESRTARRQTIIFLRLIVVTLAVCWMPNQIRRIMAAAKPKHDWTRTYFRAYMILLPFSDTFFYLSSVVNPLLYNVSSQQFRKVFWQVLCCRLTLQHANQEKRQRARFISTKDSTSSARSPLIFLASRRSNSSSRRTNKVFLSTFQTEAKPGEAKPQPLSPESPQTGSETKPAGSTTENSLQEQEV

[1] = tested on: zebrafish (Danio rerio) GPR39 (zfGPR39); test: FLIPR Ca2+ assay, HEK293T cells expressing zebrafish GPR39; assay type: cell-based
Summary of the method: (§1)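 HEK293T cells expressing mouse GPR39 H17A/H19A mutant or zebrafish GPR39, Fluo-8-loaded, read by FLIPR at room temperature (addition at 30 s, 150 s recording). Where Zn2+ used, cells preincubated with 4 μM Zn2+ in recording buffer for 5 min and it was kept with all compound concentrations. Responses normalized to 200 μM LCAS; n = 3 or 4.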

GPR39 [2] = conditions: cited from earlier work
[3] = tested on: mock-transfected HEK293T cells; test: Ca2+ response of mock-transfected HEK293T cells; assay type: cell-based, human; conditions: 200 μM
Summary of the method: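 Sham-transfected HEK293T cells loaded with Fluo-8 AM (2 μg/ml) in recording buffer for 25 min at room temperature, then 5 min in recording buffer. FLIPR read at room temperature every 1 s; 200 μM test compound or Zn2+ dispensed at 30 s, followed by 150 s recording.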

GHSR = GHSR (Homo sapiens, UniProt Q92847); test: FLIPR Ca2+ assay, GHSR expressed in HEK293T-Gα15-GCaMP6s cells; assay type: cell-based; conditions: for GHSR activation: 200 μM BAs; for Maximal efficacy at GHSR: normalized to 1 μM ghrelin
GPBAR1 = target: T2, GPBAR1 (Homo sapiens, UniProt Q8TDU6); test: CRE luciferase reporter assay; assay type: cell-based
T2 sequence (Q8TDU6 1-330): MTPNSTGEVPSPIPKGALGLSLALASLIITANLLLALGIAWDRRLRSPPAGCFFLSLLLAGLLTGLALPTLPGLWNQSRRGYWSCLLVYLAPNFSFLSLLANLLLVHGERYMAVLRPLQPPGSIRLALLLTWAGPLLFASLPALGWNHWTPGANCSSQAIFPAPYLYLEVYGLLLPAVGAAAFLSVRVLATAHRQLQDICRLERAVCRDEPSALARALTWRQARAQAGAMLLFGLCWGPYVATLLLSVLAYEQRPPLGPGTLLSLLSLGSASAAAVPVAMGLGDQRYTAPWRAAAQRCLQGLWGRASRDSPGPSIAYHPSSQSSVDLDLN

pancreatic acinar cells [4] = test: Ca2+ imaging in freshly isolated pancreatic acinar cells; assay type: cell-based, mouse
GPR39 [5] = target: T3, GPR39 (Homo sapiens, UniProt O43194); assay type: cell-based; conditions: 200 μM
T3 sequence (O43194 1-453): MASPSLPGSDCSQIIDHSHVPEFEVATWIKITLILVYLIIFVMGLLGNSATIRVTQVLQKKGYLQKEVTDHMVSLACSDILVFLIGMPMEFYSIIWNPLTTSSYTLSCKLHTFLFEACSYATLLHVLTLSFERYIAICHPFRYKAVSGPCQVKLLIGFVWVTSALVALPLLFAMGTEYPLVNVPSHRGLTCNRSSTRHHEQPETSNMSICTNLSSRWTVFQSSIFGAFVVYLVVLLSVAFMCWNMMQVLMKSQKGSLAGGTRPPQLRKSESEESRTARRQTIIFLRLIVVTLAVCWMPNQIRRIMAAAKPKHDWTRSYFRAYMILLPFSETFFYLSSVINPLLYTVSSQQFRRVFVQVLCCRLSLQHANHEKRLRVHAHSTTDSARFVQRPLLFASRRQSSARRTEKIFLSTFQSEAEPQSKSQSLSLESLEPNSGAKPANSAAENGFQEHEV
Summary of the method: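 HEK293T cells stably expressing Gα15 and GCaMP6s, on poly-D-lysine-coated plates, transiently transfected with human GPCR cDNAs. Test compound added by pipette at 200 μM; intracellular Ca2+ imaged by confocal microscopy.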

H17A/H19A mutant GPR39 = target: T4, H17A/H19A mutant GPR39 (Mus musculus, UniProt Q5U431, H17A/H19A); test: FLIPR Ca2+ assay, HEK293T cells expressing GPR39 H17A/H19A mutant; assay type: cell-based
T4 sequence (Q5U431 1-456 H17A/H19A): T1 sequence (Q5U431 1-456) with H17A, H19A
Summary of the method: as §1

G. Gallus GPR39 = test: FLIPR Ca2+ assay, HEK293T cells expressing chicken GPR39; assay type: cell-based, chicken (Gallus Gallus)
G. japonicus GPR39 = test: FLIPR Ca2+ assay, HEK293T cells expressing gecko GPR39; assay type: cell-based, gecko (Gekko japonicus)
X. laevis GPR39 = test: FLIPR Ca2+ assay, HEK293T cells expressing frog GPR39; assay type: cell-based, frog (Xenopus laevis)
pancreatic acinar cells [6] = test: Amylase release from isolated pancreatic acini; assay type: cell-based, mouse; conditions: 500 μM LCAS, 500 μM TLCAS, 1 nM caerulein
Summary of the method: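 Mouse acini (WT, Gpr39−/−, Gpbar1−/−) isolated and held as for the LDH assay, then exposed to test compound at 37°C for 30 min. Amylase activity measured in supernatant. Vehicle leakage subtracted as basal; net release expressed as % of total activity (0.5% Triton X-100 lysate). One-way ANOVA with Tukey posttest versus WT.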

pancreatic acinar cells [7] = test: Acinar cell injury: PI uptake, LDH leakage, blebbing; assay type: cell-based, mouse; conditions: 4 hours
Summary of the method: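 Mouse acini (WT, Gpr39−/−, Gpbar1−/−) digested with 1 mg/ml collagenase IV, collected on 150-μm nylon cloth, and suspended in Hepes-buffered DMEM/F12 with 1 mg/ml BSA. Exposed to test compound at 37°C for 4 h. LDH in supernatant measured by kit, expressed as % of total LDH (0.5% Triton X-100 lysate). PI uptake: acini resuspended in 2 μg/ml PI, fluorescence ex 536/em 617 nm, normalized to vehicle.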

[8] = WT mice, LCAS 500 μM, TLCAS 500 μM, caerulein 100 nM

GHSR, sequence (Q92847 whole entry): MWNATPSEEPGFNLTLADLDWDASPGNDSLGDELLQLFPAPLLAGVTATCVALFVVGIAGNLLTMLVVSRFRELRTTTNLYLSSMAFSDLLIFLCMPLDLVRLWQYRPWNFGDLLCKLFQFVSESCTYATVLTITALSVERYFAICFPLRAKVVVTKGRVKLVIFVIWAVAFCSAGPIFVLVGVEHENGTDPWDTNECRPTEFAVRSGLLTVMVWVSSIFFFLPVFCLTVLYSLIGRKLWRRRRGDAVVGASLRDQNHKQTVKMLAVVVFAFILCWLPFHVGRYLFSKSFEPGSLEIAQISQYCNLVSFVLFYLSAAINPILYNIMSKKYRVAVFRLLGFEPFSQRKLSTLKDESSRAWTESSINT

## 5b-cholestanpentol
Mouse GPR39
  GPR39 activation, presence or absence of 4 μM Zn2+: robustly activated
[1]
  zfGPR39 activation: minimal effects

## CCCCCC1OC1C/C=C\C/C=C\C/C=C\CCCC(=O)O (racemic) [14(15)-EET, (±)14(15)-epoxy-5Z,8Z,11Z-eicosatrienoic acid]
GPR39 [2]
  GPR39 blockade (report): blocked

## CCCCC[C@H](O)/C=C/C=C\C/C=C\C/C=C\CCCC(=O)O [15(S)-HETE, 15S-hydroxy-5Z,8Z,11Z,13E-eicosatetraenoic acid]
GPR39 [2]
  GPR39 activation (report): GPR39 activation

## C[C@H](CCC(=O)O)[C@H]1CC[C@H]2[C@@H]3[C@H](O)C[C@@H]4C[C@H](O)CC[C@]4(C)[C@H]3CC[C@]12C [CDCA, chenodeoxycholic acid]
[3]
  Ca2+ elevation in mock-transfected cells: nonspecific Ca^2+ elevations
GHSR
  GHSR activation: activated
  Maximal efficacy at GHSR: comparable to ghrelin

## C[C@H](CCC(=O)O)[C@H]1CC[C@H]2[C@@H]3CC[C@@H]4C[C@H](O)CC[C@]4(C)[C@H]3C[C@H](O)[C@]12C [DCA, deoxycholic acid]
GPBAR1
  GPBAR1 activation: potent agonists
[3]
  Ca2+ elevation in mock-transfected cells: nonspecific Ca^2+ elevations
GHSR; 10 μM BA
  Effect on GHSR activation by ghrelin: did not potentiate or attenuate
GHSR
  GHSR activation: activated
  Maximal efficacy at GHSR: comparable to ghrelin

## CC[C@H]1[C@@H](O)[C@@H]2[C@H](C[C@H](O)[C@]3(C)[C@@H]([C@H](C)C[C@H](C)C(=O)O)CC[C@@H]23)[C@@]2(C)CC[C@@H](O)C[C@@H]12 [INT-777]
Pancreatic acinar cells [4]
  Ca2+ elevation in acinar cells by GPBAR1 ligands and agonist: not observed

## COc1ccc(Cn2c(CCc3ccccc3)nnc2[C@@H](Cc2c[nH]c3ccccc23)NC(=O)CN)cc1 [JMV-2959, JMV2959]
GHSR; 10 μM JMV2959, LCA 200 μM
  Effect on Ca2+ mobilization induced by LCA in GHSR-expressing cells: moderately but not fully inhibited

## C[C@H](CCC(=O)O)[C@H]1CC[C@H]2[C@@H]3CC[C@@H]4C[C@H](O)CC[C@]4(C)[C@H]3CC[C@]12C [LCA, lithocholic acid]
Mouse GPR39; 4 μM BA
  Enhancement of GPR39 activation by Zn2+: enhanced
GHSR; 1 μM LCA
  Effect on GHSR activation by ghrelin: no effect
GHSR; 10 μM BA
  Effect on GHSR activation by ghrelin: attenuated the effect of ghrelin
GHSR
  GHSR activation: activated
  Maximal efficacy at GHSR: lower efficacy
GHSR; compared with UDCA, DCA, and CDCA
  Sensitivity at GHSR: relatively higher sensitivity

## C[C@H](CCC(=O)O)[C@H]1CC[C@H]2[C@@H]3[C@@H](O)C[C@@H]4C[C@H](O)CC[C@]4(C)[C@H]3CC[C@]12C [UDCA, ursodeoxycholic acid]
GHSR; 10 μM BA
  Effect on GHSR activation by ghrelin: did not potentiate or attenuate
GHSR
  GHSR activation: activated
  Maximal efficacy at GHSR: comparable to ghrelin

## C=C1C(=O)NC(C)C(=O)N(C)C(C)C(=O)NC(C(OC(=O)C(NC(C)=O)C(O)C(C)C)C(C)C)C(=O)N(C)C(C(C)OC)C(=O)OC(C)C(NC(C)=O)C(=O)OC(Cc2ccccc2)C(=O)N1C (stereo not drawn) [YM254890] (Ac-T[PhLac][NMeDha]A[NMeA][X1][NMeT](Me); ester 1-C; configuration not given here)
Pancreatic acinar cells [4]; 10 μM YM254890 for 10 min, 500 μM TLCAS
  Effect on Ca2+ elevation induced by TLCAS in acinar cells: eliminated

## [Zn+2] [Zn^2+]
Mouse GPR39
  Zn2+ concentration that notably shifts GPR39 activation by LCAS: above 1 μM
Mouse GPR39; 4 μM Zn2+, leftward shift of the dose-response curve
  Effect of Zn2+ on GPR39-mediated calcium response to TLCAS: potentiated
GPR39 [5]
  Ca2+ response of GPR39-transfected HEK293T cells: exhibited Ca^2+ responses
[3]
  Ca2+ response of mock-transfected HEK293T cells: responded to neither
H17A/H19A mutant GPR39
  Effect of H17A/H19A mutations on Zn2+-induced Ca2+ elevation: abolished
[1]
  zfGPR39 activation: little response
G. Gallus GPR39
  Response of chicken GPR39: strong dose-dependent responses
G. japonicus GPR39
  Response of gecko GPR39: strong dose-dependent responses
X. laevis GPR39
  Response of frog GPR39: strong dose-dependent responses

## CC(C)CCC[C@@H](C)[C@H]1CC[C@H]2[C@@H]3CC=C4C[C@@H](OS(=O)(=O)O)CC[C@]4(C)[C@H]3CC[C@]12C [cholesterol-S, cholesterol 3-sulfate]
Mouse GPR39
  GPR39 activation, presence or absence of 4 μM Zn2+: could not activate GPR39

## CC(C)CCC[C@@H](C)[C@H]1CC[C@H]2[C@@H]3CC=C4C[C@@H](O)CC[C@]4(C)[C@H]3CC[C@]12C [cholesterol]
Mouse GPR39
  GPR39 activation, presence or absence of 4 μM Zn2+: could not activate GPR39

## Caerulein
Pancreatic acinar cells [6]
  Effect of deleting Gpbar1 on induced amylase discharge: did not alter
Pancreatic acinar cells [7]; Gpr39 knockout
  Effect of Gpr39 knockout on induced PI uptake and LDH leakage: did not affect
Pancreatic acinar cells [7]; [8]
  LDH release from isolated acinar cells: increased LDH release
  PI uptake into isolated acinar cells: increased PI uptake

Source: article PMC10836733 (Science Advances, 2024)
